According to ChEMBL document CHEMBL3994650, “New 1,4-dihydro[1,8]naphthyridine derivatives as DNA gyrase inhibitors” (Bioorg Med Chem Lett, 2017):
Converted amounts (≈) assume the structure as drawn. The source made the active and inactive calls. No cut-off for these calls is given here.

Columns and labels:
Staphylococcus aureus [1] = assay: Antibacterial activity against Staphylococcus aureus ATCC 25923 incubated after 24 hrs by resazurin dye based broth microdilution assay; assay type: functional; conditions: ATCC 25923, 24 h
NIH3T3 = assay: Cytotoxicity against mouse NIH/3T3 cells assessed as reduction in cell proliferation after 24 hrs by MTT assay; assay type: cell-based; conditions: NIH3T3, 24 h
Enterococcus faecalis [2] = assay: Antibacterial activity against Enterococcus faecalis ATCC 51299 incubated after 24 hrs by resazurin dye based broth microdilution assay; assay type: functional; conditions: ATCC 51299, 24 h
Escherichia coli [3] = assay: Antibacterial activity against Escherichia coli ATCC 25922 incubated after 24 hrs by resazurin dye based broth microdilution assay; assay type: functional; conditions: ATCC 25922, 24 h
Klebsiella pneumoniae = assay: Antibacterial activity against Klebsiella pneumoniae ATCC 700603 incubated after 24 hrs by resazurin dye based broth microdilution assay; assay type: functional; conditions: Klebsiella pneumoniae, 700603, 24 h
[4] = tested on: Escherichia coli ATCC 25922; assay: Inhibition of Escherichia coli DNA gyrase assessed as inhibition of enzyme-mediated supercoiling of relaxed pHOT1 DNA substrate at […] to […] ug/ml after 30 mins by gel electrophoresis method
Enterococcus faecalis [5] = assay: Antibacterial activity against Enterococcus faecalis ATCC 29212 incubated after 24 hrs by resazurin dye based broth microdilution assay; assay type: functional; conditions: ATCC 29212, 24 h
Listeria monocytogenes = assay: Antibacterial activity against Listeria monocytogenes ATCC 7644 incubated after 24 hrs by resazurin dye based broth microdilution assay; assay type: functional; conditions: ATCC 7644, 24 h
Pseudomonas aeruginosa = assay: Antibacterial activity against Pseudomonas aeruginosa ATCC 27853 incubated after 24 hrs by resazurin dye based broth microdilution assay; assay type: functional; conditions: ATCC 27853, 24 h
Escherichia coli [6] = assay: Antibacterial activity against Escherichia coli ATCC 35218 incubated after 24 hrs by resazurin dye based broth microdilution assay; assay type: functional; conditions: ATCC 35218, 24 h
Staphylococcus aureus [7] = assay: Antibacterial activity against Staphylococcus aureus ATCC 25923 assessed as decrease in ATP level at […] ug/ml after 24 hrs by BacTiter-Glo reagent based bioluminescence assay; assay type: functional
[8] = Selectivity index, ratio of IC50 for mouse NIH/3T3 cells to MIC90 for Pseudomonas aeruginosa ATCC 27853; assay type: toxicity; conditions: read-out: Selectivity Index
[9] = Selectivity index, ratio of IC50 for mouse NIH/3T3 cells to MIC90 for Listeria monocytogenes ATCC 7644; assay type: toxicity; conditions: read-out: Selectivity Index
[10] = tested on: Escherichia coli ATCC 25922; assay: Inhibition of Escherichia coli DNA gyrase assessed as inhibition of enzyme-mediated supercoiling of relaxed pHOT1 DNA substrate after 30 mins by gel electrophoresis method
How it was run: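 E. coli DNA gyrase (1 U) was incubated with relaxed pHOT1 DNA substrate (0.25 µg) for 30 min at 37 °C. Compounds were tested at 15.6, 7.8, 3.9 and 1.95 µg/L. Controls were supercoiled DNA, relaxed DNA, relaxed DNA plus gyrase, and 1% DMSO. Supercoiling was read by agarose gel electrophoresis.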

[11] = Selectivity index, ratio of IC50 for mouse NIH/3T3 cells to MIC90 for Klebsiella pneumoniae ATCC 700603; assay type: toxicity; conditions: read-out: Selectivity Index

MIC90 (Staphylococcus aureus [1])	MIC90 (Enterococcus faecalis [2])	MIC90 (Escherichia coli [3])	MIC90 (Klebsiella pneumoniae)	inhibition [4]	MIC90 (Enterococcus faecalis [5])	MIC90 (Listeria monocytogenes)	MIC90 (Pseudomonas aeruginosa)	MIC90 (Escherichia coli [6])	inhibition [10]	SMILES	IC50 (NIH3T3)	Activity (Staphylococcus aureus [7])	selectivity ratio [8]	selectivity ratio [9]	selectivity ratio [11]
≤ 1.95 µg/mL	≤ 1.95 µg/mL	≤ 1.95 µg/mL	3.9 µg/mL (≈ 9.72 µM)	Active	≤ 1.95 µg/mL	3.9 µg/mL (≈ 9.72 µM)	3.9 µg/mL (≈ 9.72 µM)	≤ 1.95 µg/mL		COc1c(N2C[C@@H]3CCCN[C@@H]3C2)c(F)cc2c(=O)c(C(=O)O)cn(C3CC3)c12 [MOXIFLOXACIN]	380 µg/mL (≈ 946 µM)				
62.5 µg/mL (≈ 122 µM)	125 µg/mL (≈ 243 µM)	125 µg/mL (≈ 243 µM)	125 µg/mL (≈ 243 µM)		125 µg/mL (≈ 243 µM)	125 µg/mL (≈ 243 µM)	125 µg/mL (≈ 243 µM)	125 µg/mL (≈ 243 µM)		CCOC(=O)c1cn(-c2ccc(F)cc2F)c2nc(Sc3nc4ccccc4s3)c(F)cc2c1=O					
≤ 1.95 µg/mL	≤ 1.95 µg/mL	≤ 1.95 µg/mL	≤ 1.95 µg/mL	Active	≤ 1.95 µg/mL	≤ 1.95 µg/mL	≤ 1.95 µg/mL	≤ 1.95 µg/mL		N[C@@H]1[C@H]2CN(c3nc4c(cc3F)c(=O)c(C(=O)O)cn4-c3ccc(F)cc3F)C[C@@H]12 [TROVAFLOXACIN]	244 µg/mL (≈ 587 µM)	Active			
125 µg/mL (≈ 231 µM)	250 µg/mL (≈ 462 µM)	250 µg/mL (≈ 462 µM)	125 µg/mL (≈ 231 µM)		250 µg/mL (≈ 462 µM)	125 µg/mL (≈ 231 µM)	125 µg/mL (≈ 231 µM)	125 µg/mL (≈ 231 µM)		CCOC(=O)c1cn(-c2ccc(F)cc2F)c2nc(Sc3nc4cc([N+](=O)[O-])ccc4[nH]3)c(F)cc2c1=O					
62.5 µg/mL (≈ 122 µM)	250 µg/mL (≈ 490 µM)	125 µg/mL (≈ 245 µM)	125 µg/mL (≈ 245 µM)		125 µg/mL (≈ 245 µM)	125 µg/mL (≈ 245 µM)	62.5 µg/mL (≈ 122 µM)	250 µg/mL (≈ 490 µM)		CCOC(=O)c1cn(-c2ccc(F)cc2F)c2nc(Sc3nc4cc(C)ccc4[nH]3)c(F)cc2c1=O					
62.5 µg/mL (≈ 118 µM)	125 µg/mL (≈ 235 µM)	62.5 µg/mL (≈ 118 µM)	125 µg/mL (≈ 235 µM)		125 µg/mL (≈ 235 µM)	62.5 µg/mL (≈ 118 µM)	125 µg/mL (≈ 235 µM)	125 µg/mL (≈ 235 µM)		CCOC(=O)c1cn(-c2ccc(F)cc2F)c2nc(Sc3nc4cc(Cl)ccc4[nH]3)c(F)cc2c1=O					
15.6 µg/mL (≈ 32.1 µM)	62.5 µg/mL (≈ 129 µM)	31.2 µg/mL (≈ 64.4 µM)	31.2 µg/mL (≈ 64.4 µM)		31.2 µg/mL (≈ 64.4 µM)	31.2 µg/mL (≈ 64.4 µM)	31.2 µg/mL (≈ 64.4 µM)	31.2 µg/mL (≈ 64.4 µM)		O=C(O)c1cn(-c2ccc(F)cc2F)c2nc(Sc3nc4ccccc4s3)c(F)cc2c1=O					
≤ 1.95 µg/mL	≤ 1.95 µg/mL	≤ 1.95 µg/mL	≤ 1.95 µg/mL		≤ 1.95 µg/mL	3.9 µg/mL (≈ 11.8 µM)	≤ 1.95 µg/mL	≤ 1.95 µg/mL		O=C(O)c1cn(C2CC2)c2cc(N3CCNCC3)c(F)cc2c1=O [CIPROFLOXACIN]	306 µg/mL (≈ 923 µM)	Active			
62.5 µg/mL (≈ 121 µM)	62.5 µg/mL (≈ 121 µM)	125 µg/mL (≈ 242 µM)	250 µg/mL (≈ 483 µM)		125 µg/mL (≈ 242 µM)	125 µg/mL (≈ 242 µM)	125 µg/mL (≈ 242 µM)	125 µg/mL (≈ 242 µM)		CCOC(=O)c1cn(-c2ccc(F)cc2F)c2nc(N3CCN(CCCN(C)C)CC3)c(F)cc2c1=O					
1.95 µg/mL (≈ 3.8 µM)	15.6 µg/mL (≈ 30.4 µM)	3.9 µg/mL (≈ 7.6 µM)	15.6 µg/mL (≈ 30.4 µM)		7.8 µg/mL (≈ 15.2 µM)	15.6 µg/mL (≈ 30.4 µM)	15.6 µg/mL (≈ 30.4 µM)	3.9 µg/mL (≈ 7.6 µM)	Dose-dependent effect	O=C(O)c1cn(-c2ccc(F)cc2F)c2nc(Sc3nc4cc([N+](=O)[O-])ccc4[nH]3)c(F)cc2c1=O	122 µg/mL (≈ 237 µM)	Active	8	8	8
7.8 µg/mL (≈ 15.5 µM)	31.2 µg/mL (≈ 62.1 µM)	15.6 µg/mL (≈ 31 µM)	31.2 µg/mL (≈ 62.1 µM)		31.2 µg/mL (≈ 62.1 µM)	15.6 µg/mL (≈ 31 µM)	31.2 µg/mL (≈ 62.1 µM)	15.6 µg/mL (≈ 31 µM)		O=C(O)c1cn(-c2ccc(F)cc2F)c2nc(Sc3nc4cc(Cl)ccc4[nH]3)c(F)cc2c1=O					
125 µg/mL (≈ 252 µM)	62.5 µg/mL (≈ 126 µM)	62.5 µg/mL (≈ 126 µM)	125 µg/mL (≈ 252 µM)		125 µg/mL (≈ 252 µM)	125 µg/mL (≈ 252 µM)	125 µg/mL (≈ 252 µM)	125 µg/mL (≈ 252 µM)		CCOC(=O)c1cn(-c2ccc(F)cc2F)c2nc(Sc3nc4ccccc4[nH]3)c(F)cc2c1=O					
7.8 µg/mL (≈ 16.7 µM)	31.2 µg/mL (≈ 66.7 µM)	15.6 µg/mL (≈ 33.3 µM)	31.2 µg/mL (≈ 66.7 µM)		15.6 µg/mL (≈ 33.3 µM)	31.2 µg/mL (≈ 66.7 µM)	31.2 µg/mL (≈ 66.7 µM)	15.6 µg/mL (≈ 33.3 µM)		O=C(O)c1cn(-c2ccc(F)cc2F)c2nc(Sc3nc4ccccc4[nH]3)c(F)cc2c1=O					
3.9 µg/mL (≈ 8.08 µM)	31.2 µg/mL (≈ 64.8 µM)	7.8 µg/mL (≈ 16.2 µM)	31.2 µg/mL (≈ 64.8 µM)		31.2 µg/mL (≈ 64.8 µM)	31.2 µg/mL (≈ 64.8 µM)	15.6 µg/mL (≈ 32.3 µM)	3.9 µg/mL (≈ 8.08 µM)		Cc1ccc2[nH]c(Sc3nc4c(cc3F)c(=O)c(C(=O)O)cn4-c3ccc(F)cc3F)nc2c1					
